{"data": "Measurements of several laboratories", "CDK1": "Cyclin-dependent kinase 1 (CDK1, Homo sapiens, UniProt P06493)", "DPP4": "Dipeptidyl peptidase 4 (DPP4, Homo sapiens, UniProt P27487)", "note": "Compare with care: the assays were run in different laboratories."}
{"SMILES": "Cc1cc2cc(Oc3ccnc(Nc4cccc(CS(=O)(=O)NCCN(C)C)c4)n3)ccc2[nH]1", "target": "CDK1", "assay": "enzyme activity, inhibitor, ADP detection", "conditions": "10 µM", "quantity": "inhibition", "result": "51.5%"}
{"SMILES": "COc1cc(-c2cncc3c2CN(C)Cc2cc(N4CCNCC4)ccc2-3)cc(OC)c1OC", "target": "Ephrin type-A receptor 2 (EPHA2, Homo sapiens, UniProt P29317)", "assay": "enzyme activity, inhibitor", "conditions": "1 µM", "quantity": "remaining activity", "result": "103%"}
{"SMILES": "O=C1NC(=NCc2cccs2)S/C1=C\\c1ccc2ncccc2c1", "target": "CDK1", "assay": "enzyme activity, inhibitor, ADP detection", "conditions": "10 µM", "quantity": "inhibition", "result": "100%"}
{"SMILES": "Cn1c(=O)cc(N2CCC(N)CC2)n(Cc2nc3ccccc3c(=O)n2-c2cccc(C(F)(F)F)c2)c1=O", "target": "DPP4", "assay": "enzyme activity, inhibitor", "conditions": "20 µM", "quantity": "inhibition", "result": "25.6%"}
{"SMILES": "C=CC(=O)N1CCC(COCC(=O)N2CCN(c3nc(-c4cnc(N)nc4C(F)F)nc(N4CCOC[C@@H]4C)n3)CC2)CC1", "target": "Calcium/calmodulin-dependent protein kinase kinase 2 (CAMKK2, Homo sapiens, UniProt Q96RR4)", "assay": "binding, competition with immobilised ligand", "conditions": "1 µM", "quantity": "remaining binding", "result": "99%"}
{"SMILES": "CNc1ncc2c(/C=C/C(=O)N3CCC(OC)CC3)nn(Cc3cccc(C(F)(F)F)c3)c2n1", "target": "Cyclin-dependent kinase 1, with cyclin A2 (CDK1, Homo sapiens, UniProt P06493)", "assay": "enzyme activity, inhibitor, radiometric", "conditions": "1 µM", "quantity": "remaining activity", "result": "86%"}
{"SMILES": "CCO[C@@H](Cc1ccc(OCCc2ccc(OS(C)(=O)=O)cc2)cc1)C(=O)O", "target": "CDK1", "assay": "enzyme activity, inhibitor, ADP detection", "conditions": "100 µM", "quantity": "inhibition", "result": "96.9%"}
{"SMILES": "Cn1c(=O)cc(N2CCC(N)CC2)n(Cc2nc3ccc(Br)cc3c(=O)n2-c2cccc(F)c2)c1=O", "target": "DPP4", "assay": "enzyme activity, inhibitor", "conditions": "20 µM", "quantity": "inhibition", "result": "46.8%"}
{"SMILES": "Cc1cc([C@@H](C)Nc2ccccc2C(=O)O)c2nc(N3CCC(F)(F)CC3)c(C#N)c(=O)n2c1", "target": "Mitogen-activated protein kinase 3 (MAPK3, Homo sapiens, UniProt P27361)", "assay": "binding, competition with immobilised ligand", "conditions": "1 µM", "quantity": "remaining binding", "result": "100%"}
{"SMILES": "Cn1c(=O)cc(N2CCC(N)CC2)n(Cc2nc3ccc(Br)cc3c(=O)n2-c2ccc(F)cc2)c1=O", "target": "DPP4", "assay": "enzyme activity, inhibitor", "conditions": "20 µM", "quantity": "inhibition", "result": "27.3%"}
{"SMILES": "O=C(Cn1cc(C=CC(=O)c2ccc(F)cc2)nn1)Nc1nc(-c2ccccc2)cs1", "target": "Stromelysin-2 (Homo sapiens, UniProt P09238)", "assay": "enzyme activity, inhibitor", "conditions": "0.5 µM", "quantity": "inhibition", "result": "82.4%"}
{"SMILES": "CN(C)c1ncnc2c1ncn2[C@@H]1O[C@H](CCl)[C@@H](NC(=O)[C@@H](CSC(c2ccccc2)c2ccccc2)NC(=O)OC(C)(C)C)[C@H]1O", "target": "Aminopeptidase N (ANPEP, Homo sapiens, UniProt P15144)", "assay": "enzyme activity, inhibitor, fluorescence", "conditions": "10 µM", "quantity": "inhibition", "result": "0%"}
